Experimental data published in ChEMBL document CHEMBL4359831, “Chemoproteomics of an Indole-Based Quinone Epoxide Identifies Druggable Vulnerabilities in Vancomycin-Resistant Staphylococcus aureus” (J Med Chem, 2019).
Values after ≈ are worked out from the molar mass of the structure shown. Active and inactive are the calls of the source. The rule behind the calls is not given here.

Experiments:
[1] = target: T1, Arsenate reductase (Staphylococcus aureus) (UniProt P0A006); assay: Binding affinity to Staphylococcus aureus ATCC 29213 Arsenate reductase at 10 uM in presence of 9-(Pent-4-yn-1-yl)-1a,10a-dihydro-2H-oxireno[2',3':4,5]-benzo[1,2-a]carbazole-2,10(9H)-dione after 1 hr by biotin-azide fluorescence dependent LC-MS/MS-based ABPP assay
T1 sequence (whole entry): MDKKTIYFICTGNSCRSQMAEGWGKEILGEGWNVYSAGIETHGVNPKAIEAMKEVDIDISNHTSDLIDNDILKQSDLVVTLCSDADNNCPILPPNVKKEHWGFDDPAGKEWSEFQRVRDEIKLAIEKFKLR
Procedure, shortened: (§1)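 Competitive LC–MS/MS ABPP on S. aureus soluble proteome. Pretreatment 1 h with DMSO, compound (10 μM), comparator (10 μM) or iodoacetamide (10 mM). Chase with alkyne probe (10 μM, 1 h), then Cu-catalysed click with biotin-azide and LC–MS/MS. Targets were proteins at ratio ≤0.1 versus DMSO in the compound and IAM groups and ~1 in the comparator group.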

Enterococcus faecalis = assay: Antibacterial activity against Enterococcus faecalis B3119 after 16 to 18 hrs by CLSI M07-A10 protocol based dilution method; format: functional
[2] = Cytotoxicity against African green monkey Vero cells after 72 hrs by MTT assay; format: cell-based; conditions: chlorocebus sabaeus
[3] = target: T2, Alkaline phosphatase synthesis transcriptional regulatory protein (Staphylococcus aureus) (UniProt W8TVM3); assay: Binding affinity to Staphylococcus aureus ATCC 29213 Transcriptional regulator PhoP at 10 uM in presence of 9-(Pent-4-yn-1-yl)-1a,10a-dihydro-2H-oxireno[2',3':4,5]-benzo[1,2-a]carbazole-2,10(9H)-dione after 1 hr by biotin-azide fluorescence dependent LC-MS/MS-based ABPP assay; procedure, shortened: as §1
T2 sequence (whole entry): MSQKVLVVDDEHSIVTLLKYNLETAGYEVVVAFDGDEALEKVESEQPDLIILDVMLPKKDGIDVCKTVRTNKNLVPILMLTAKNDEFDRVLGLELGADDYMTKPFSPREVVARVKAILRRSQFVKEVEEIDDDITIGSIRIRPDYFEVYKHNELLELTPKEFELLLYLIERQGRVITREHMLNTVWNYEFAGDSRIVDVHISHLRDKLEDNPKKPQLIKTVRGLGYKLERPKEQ

[4] = L-cysteine reactivity in pH 7.4 phosphate buffer at 100 uM preincubated for 1 hr followed by mono-bromobimane addition and measured after 30 mins by fluorescence based competition assay
[5] = target: T3, 2-dehydropantoate 2-reductase (Staphylococcus aureus) (UniProt A0A0J9X283); assay: Binding affinity to Staphylococcus aureus ATCC 29213 2-dehydropantoate 2-reductase at 10 uM in presence of 9-(Pent-4-yn-1-yl)-1a,10a-dihydro-2H-oxireno[2',3':4,5]-benzo[1,2-a]carbazole-2,10(9H)-dione after 1 hr by biotin-azide fluorescence dependent LC-MS/MS-based ABPP assay; procedure, shortened: as §1
T3 sequence (whole entry): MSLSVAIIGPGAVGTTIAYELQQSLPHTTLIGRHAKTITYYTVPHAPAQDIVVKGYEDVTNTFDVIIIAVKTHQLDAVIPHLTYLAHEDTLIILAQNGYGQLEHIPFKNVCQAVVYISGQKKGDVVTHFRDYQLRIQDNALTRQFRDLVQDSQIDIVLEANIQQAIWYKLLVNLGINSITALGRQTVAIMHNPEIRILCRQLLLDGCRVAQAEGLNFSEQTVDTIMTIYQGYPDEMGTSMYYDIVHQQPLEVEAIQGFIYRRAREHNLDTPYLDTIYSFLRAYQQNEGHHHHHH

Staphylococcus aureus [6] = assay: Antibacterial activity against vancomycin-resistant Staphylococcus aureus SA-HIP-15178 after 16 to 18 hrs by CLSI M07-A10 protocol based dilution method; format: functional
Staphylococcus aureus [7] = assay: Binding affinity to Staphylococcus aureus ATCC 29213 DNA polymerase III subunit beta at 10 uM in presence of 9-(Pent-4-yn-1-yl)-1a,10a-dihydro-2H-oxireno[2',3':4,5]-benzo[1,2-a]carbazole-2,10(9H)-dione after 1 hr by biotin-azide fluorescence dependent LC-MS/MS-based ABPP assay; procedure, shortened: as §1
Staphylococcus aureus [8] = assay: Antibacterial activity against Staphylococcus aureus ATCC 29213 after 16 to 18 hrs by CLSI M07-A10 protocol based dilution method; format: functional
Procedure, shortened: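 MIC against ATCC 29213 determined by a previously described protocol; values in μg/mL.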

CC(C)n1c2ccccc2c2ccc3c(c21)C(=O)C1OC1C3=O (centres undefined)
Activity [1]: Active | MIC (Enterococcus faecalis): 64 µg/mL (≈ 210 µM) | CC50 at 72 h [2]: > 25 µg/mL | Activity [3]: Active | Activity [4]: Active | Activity [5]: Active | MIC (Staphylococcus aureus [6]): 0.5 µg/mL (≈ 1.64 µM) | Activity (Staphylococcus aureus [7]): Active | MIC (Staphylococcus aureus [8]): 0.125 to 0.5 µg/mL (≈ 0.409 to 1.64 µM)
